The source of these data is publication PMC2854813 (Advanced synthesis & catalysis, 2009).

The target in series [1] is T1, PETNR (Enterobacter cloacae, UniProt P71278).
T1 sequence (P71278 1-365): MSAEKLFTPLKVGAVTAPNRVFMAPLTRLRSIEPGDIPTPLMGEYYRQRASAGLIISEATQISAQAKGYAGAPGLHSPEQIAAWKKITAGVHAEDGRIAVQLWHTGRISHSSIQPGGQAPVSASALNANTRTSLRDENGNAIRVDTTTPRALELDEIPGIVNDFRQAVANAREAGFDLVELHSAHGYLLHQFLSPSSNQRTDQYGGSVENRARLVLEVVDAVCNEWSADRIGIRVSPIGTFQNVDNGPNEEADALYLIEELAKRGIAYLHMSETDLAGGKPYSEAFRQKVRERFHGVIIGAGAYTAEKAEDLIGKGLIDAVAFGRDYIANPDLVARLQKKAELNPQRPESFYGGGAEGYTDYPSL
Nature of the series: Substrate screen of PETNR by spectrophotometric assays or GC analysis. Format: biochemical, Enterobacter cloacae st. PB2.

For series [2], the target named is T1, PETNR. Description: Steady-state kinetics of PETNR with α,β-unsaturated activated alkenes. Format: biochemical, Enterobacter cloacae st. PB2. The settings on record: for Km / kcat: apparent, 5% ethanol.
Series [3] has as its target T1, PETNR. Nature of the series: Enzyme concentration dependence of the reduction of ketoisophorone by PETNR. Format: biochemical, Enterobacter cloacae st. PB2. Conditions: 2 h, pH 7.0, 3a 5 mM, NADPH 6 mM. The essentials:
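Ketoisophorone (5 mM) and NADPH (6 mM) with varied PETNR in 50 mM phosphate pH 7.0, shaken at 130 rpm at 30 °C for 2 h. Extraction was into ethyl acetate containing internal standard. Conversion was by GC (DB-Wax) and ee by GC on a Chirasil-DEX-CB column.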

For series [4], the target named is T1, PETNR. Nature of the series: Time course of ketoisophorone reduction and product racemisation, PETNR 0.02 μM. Format: biochemical, Enterobacter cloacae st. PB2. The essentials: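 Racemisation time course of ketoisophorone reduction at pH 7.0 over 24 h; substrate added in DMF (2% final). Controls at 8 h either removed enzyme by 10 kDa spin filtration (5000 rpm, 5 min) or added the PETNR inhibitor 1,4,5,6-tetrahydroNADPH (1.2 mg), then incubated to 24 h total. Conversion by GC (DB-Wax); ee by GC (Chirasil-DEX-CB).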

Series [5] concerns the target T1, PETNR. Description: Aerobic versus anaerobic steady-state reaction rate of PETNR. The series is classed as biochemical, Enterobacter cloacae st. PB2. The settings on record: aerobic compared to anaerobic assays. The essentials: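 NADPH oxidation was followed at 340 nm (365 nm for substrates absorbing at 340 nm) for 2 min at 25 °C. Anaerobic runs used a glove box (<5 ppm O2) with deoxygenated enzyme; aerobic runs were done outside it.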

In series [6] the target is T1, PETNR. Nature of the series: Time effect on optical purity of levodione at PETNR 2 μM. Format: biochemical, Enterobacter cloacae st. PB2. Conditions: Supporting Information Table S1.
For series [7], the target named is T1, PETNR. The settings on record: cited from earlier work.
Where [8] appears, read: anaerobic, pH 7.0, 25 °C, NADPH 100 μM.

Like-named read-outs stand apart in the source and are kept apart here. Some results are limits rather than exact numbers.

`O=C(O)C1=CCCCC1` [1-cyclohexene-1-carboxylic acids, 1-cyclohexene-1-carboxylic acid]: the “activity of PETNR towards the substrate (in words)” value at PETNR [1] is on record as “did not reduce”.

The molecule `CC1=CC(=O)NC1=O` [2a, 2-Methylmaleimide] came in with a Ki at PETNR [2] of 3.2 ± 0.7 mM.

In the case of `BrC1C=CCCC1` (stereo not drawn) [3-bromocyclohexene], the “activity of PETNR towards the substrate (in words)” value on PETNR [1] is “no activity”.

Turning to `O=C1C=C(c2ccccc2)CCC1` [3-phenylcyclohexene-1-one], the “activity of PETNR towards the substrate (in words)” value at PETNR [1] is “inactive”.

As to `O=C(O)/C=C(\C(=O)O)c1ccccc1` [3-phenylmaleic acid], on PETNR [1], the “activity of PETNR towards the substrate (in words)” value is recorded as “did not reduce”.

`CC1=CC(=O)CC(C)(C)C1=O` [3a, ketoisophorone]: the “Conv. [%]” value at PETNR [3] (enzyme 0.002 μM) is 2%; on PETNR [3] (enzyme 0.02 μM), 37%; on PETNR [3] (enzyme 0.2 μM), above 99%; on PETNR [3] (enzyme 2 μM), above 99%; on PETNR [4] (0.5 h, PETNR 0.02 μM, pH 7.0) it was 14%; on PETNR [4] (1 h, PETNR 0.02 μM, pH 7.0), 27%. In addition, the “Conv. [%]” value is recorded as 37% on PETNR [4] (1.5 h, PETNR 0.02 μM, pH 7.0); 53% at PETNR [4] (3 h, PETNR 0.02 μM, pH 7.0); 69% on PETNR [4] (4 h, PETNR 0.02 μM, pH 7.0); 85% on PETNR [4] (6 h, PETNR 0.02 μM, pH 7.0); 94% on PETNR [4] (8 h, PETNR 0.02 μM, pH 7.0); 98% at PETNR [4] (12 h, PETNR 0.02 μM, pH 7.0). Further, the “Conv. [%]” value at PETNR [4] (22 h, PETNR 0.02 μM, pH 7.0) is above 99%; at PETNR [4] (24 h, PETNR 0.02 μM, pH 7.0) it was above 99%; at PETNR [4] (24 h, PETNR inhibitor NADPH4 (1.2 mg) added after 8 h), 99%; on PETNR [4] (24 h, filtered (10 K filter) after 8 h to remove all enzyme content) it was 99%. Moreover, the Km on PETNR [2] (setting [8]) came out at 13.7 ± 0.5 µM. Further, the turnover number (kcat) on PETNR [2] (setting [8]) is 5.52 ± 0.10 s⁻¹.

As to `O=C1C=CCCC1` [4a, 2-cyclohexenone], at PETNR [5], the “reduction in the overall steady-state reaction rate” value was found to be 18%. Further, the Ki at PETNR [2] amounted to 23.3 ± 1.7 mM.

On to `CCC=C(C)C=O` [10a, 2-methylpentenal], for which the “reduction in the overall steady-state reaction rate” value at PETNR [5] is given as 48%. For the same molecule, on PETNR [2] (setting [8]), the Km was 102 ± 10.5 µM and the kcat was found to be 6.23 ± 0.33 s⁻¹. In addition, the Ki at PETNR [2] (substrate inhibition, anaerobic, pH 7.0, 25 °C, NADPH 100 μM) turned out to be 1.93 ± 0.46 mM.

In the case of `CC1=CC(=O)CCC1` [15a, 3-methylcyclohexenone], the “activity of PETNR towards the substrate (in words)” value on PETNR [1] was “significant reduction in enzyme activity”.

As to `CC1=CC(=O)CC1` [16a, 3-methylcyclopentenone], the “activity of PETNR towards the substrate (in words)” value at PETNR [1] is “significant reduction in enzyme activity”.

Consider `C[C@@H]1CC(=O)CC(C)(C)C1=O` [(R)-3b, (R)-Levodione], for which the rate of racemisation at PETNR [6] is on record as 3 % ee/h. The “decline in enantiopurity with time (rate of racemisation)” value at PETNR [4] (PETNR 0.02 μM, pH 7.0, 30 °C, aqueous, non-enzymatic) is “approximately 3 % ee/h”.

Turning to `NC(=O)C1=CN([C@@H]2O[C@H](COP(=O)(O)OP(=O)(O)OC[C@H]3O[C@@H](n4cnc5c(N)ncnc54)[C@H](OP(=O)(O)O)[C@@H]3O)[C@@H](O)[C@H]2O)CCC1` [NADPH4, 1,4,5,6-tetrahydroNADPH], the “inhibition of PETNR activity (in words)” value on PETNR [7] is listed as “excellent inhibitor”.

As to `C/C=C/C#N` [crotonitrile], the “activity of PETNR towards the substrate (in words)” value at PETNR [1] is “no activity”.

For the molecule `N#CC1=CCCCC1` [cyclohexene-1-carbonitrile], at PETNR [1], the “activity of PETNR towards the substrate (in words)” value is “no activity”.

Turning to `COC(=O)C1=CCCCC1` [methyl cyclohexenecarboxylate, methyl 1-cyclohexene-1-carboxylate], the “activity of PETNR towards the substrate (in words)” value at PETNR [1] was “did not reduce”.

Take `COC(=O)/C=C/c1ccccc1` [methyl trans-cinnamate]: the “activity of PETNR towards the substrate (in words)” value at PETNR [1] is “did not reduce”.

For the molecule `O=C(O)/C=C/c1ccccc1` [trans-cinnamic acid], at PETNR [1], the “activity of PETNR towards the substrate (in words)” value is on record as “did not reduce”.

Regarding `NC(=O)/C=C/c1ccccc1` [trans-cinnamide], at PETNR [1], the “activity of PETNR towards the substrate (in words)” value was “did not reduce”.

As for `N#C/C=C/c1ccccc1` [trans-cinnamonitrile], the “activity of PETNR towards the substrate (in words)” value on PETNR [1] was “no activity”.

Turning to `BrC=Cc1ccccc1` [β-bromostyrene], at PETNR [1], the “activity of PETNR towards the substrate (in words)” value is given as “no activity”.
